Assay results published in PMC9898131 (Nature chemical biology, 2022).

Molecular target: COQ8A^NΔ250 (Homo sapiens, UniProt Q8NI60)
Assay: Differential scanning fluorimetry
Type: binding
Settings: 100 μM inhibitor, 10 μM COQ8A^NΔ250
Method in brief: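 Recombinant COQ8A^NΔ250 purified on cobalt IMAC resin, exchanged into 20 mM HEPES pH 7.2, 300 mM NaCl, 10% glycerol, 5 mM BME. They were spun briefly, then kept 10 min at room temperature in the dark before melting.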

Chain of COQ8A^NΔ250 (Q8NI60 251-647 limits assumed, stated change not applied): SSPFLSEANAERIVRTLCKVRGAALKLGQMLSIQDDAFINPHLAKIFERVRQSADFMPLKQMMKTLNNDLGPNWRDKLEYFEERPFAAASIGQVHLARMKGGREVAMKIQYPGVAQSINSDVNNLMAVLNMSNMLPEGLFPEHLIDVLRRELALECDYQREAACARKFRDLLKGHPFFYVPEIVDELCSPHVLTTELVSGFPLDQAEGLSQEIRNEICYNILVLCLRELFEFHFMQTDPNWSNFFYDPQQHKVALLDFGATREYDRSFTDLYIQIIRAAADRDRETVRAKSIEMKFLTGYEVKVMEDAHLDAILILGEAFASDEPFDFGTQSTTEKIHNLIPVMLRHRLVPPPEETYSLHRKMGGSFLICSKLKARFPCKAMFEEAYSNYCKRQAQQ

With `C#Cc1cccc(Nc2ncnc3cc(OCCOC)c(OCCOC)cc23)c1` [erlotinib] the “COQ8A melting temperature increase (ΔTm)” value was “weak-binding control”.
